Results pooled from the literature.
Target: Serine/threonine-protein kinase WNK2 (WNK2, Homo sapiens, UniProt Q9Y3S1)

| Compound | assay | setting | remaining binding [%] |
| --- | --- | --- | --- |
| COc1ccc2c(c1)O[C@@H](c1ccc(OC)c(OC)c1)C[C@H]2NC(=O)C1(c2ccc3c(c2)OC(F)(F)O3)CC1 | cell-free assay, competition with immobilised ligand | 1 µM | 84 |
| c1cnn2ncc(-c3ccnc(N4CCC45COC5)n3)c2c1 | binding | 1 µM | 78 |
| O=C(c1ccc(Nc2ncc(Cl)c(-c3cc4ccccc4s3)n2)cc1)N1CCC(N2CCCC2)CC1 | binding, competition with immobilised ligand | 1 µM | 83 |
| CNC(=O)[C@@H]1CC[C@@H](n2c(-c3ccc4cnccc4c3)nc3ccc(C(=O)NCc4cccc(C(N)=O)c4)cc32)C1 | binding, competition with immobilised ligand | 1 µM | 100 |
| Cc1nc(Cc2cccc(C(F)(F)F)c2)sc1-c1ccc(C(N)=O)nc1 | cell-free assay, competition with immobilised ligand | 1 µM | 100 |
| O=C(NCC1CCOCC1)c1n[nH]cc1NC(=O)c1c(F)cccc1F | binding, competition with immobilised ligand | 1 µM | 81 |
| Cc1cnn2ncc(-c3ccnc(N(C)C)n3)c2c1 | binding | 1 µM | 100 |
| COc1cnc(Nc2cccc(S(N)(=O)=O)c2)nc1N1CCN(c2ccccc2)C(=O)C1 | binding, competition with immobilised ligand | 1 µM | 100 |
| CC1=C(C#N)[C@@H](c2ccc3[nH]nc(C)c3c2)C(C#N)=C(c2ccc(Cl)cc2)N1 | cell-free assay, competition with immobilised ligand | 1 µM | 100 |
| COc1ncc2cc3ccccc3nc2c1C#N | cell-free assay, competition with immobilised ligand | 5 µM | 100 |
| CN(C)c1nccc(-c2cnn3ncccc23)n1 | binding | 1 µM | 37 |
| Cc1c[nH]c2nccc(Oc3c(F)cc(Nc4cc(Cl)nc(N)n4)cc3F)c12 | cell-free assay, competition with immobilised ligand | 0.1 µM | 96 |
| C[C@@H]1CCN(c2nccc(-c3cnn4ncccc34)n2)C1 | binding | 1 µM | 100 |
| CNC(=O)Nc1ccc2c(c1)CC[C@@]21OC(=O)N(CC(=O)N(Cc2ccc(F)cc2)[C@@H](C)C(F)(F)F)C1=O | cell-free assay, competition with immobilised ligand | 1 µM | 100 |
| CN(C)c1ncc(F)c(-c2cnn3ncccc23)n1 | binding | 1 µM | 82 |
| c1cncc(-c2cccc(Nc3nccc(NC4CCCCC4)n3)c2)c1 | binding, competition with immobilised ligand | 10 µM | 100 |
| Nc1ncc2c(n1)-c1c([nH]c3ccc(C#CC4CC4)cc13)CCCC2 | binding, competition with immobilised ligand | 1 µM | 100 |
| O=C(NCCCN1CCOCC1)c1ccc(Nc2nccc(-c3cc4ccccc4s3)n2)cc1 | binding, competition with immobilised ligand | 1 µM | 60 |
| N[C@H]1CCN(c2nccc(-c3cnn4ncccc34)n2)C1 | binding | 1 µM | 100 |
| O=C(NCCCN1CCOCC1)c1ccc(Nc2ncc(Cl)c(-c3ccc(Cl)s3)n2)cc1 | binding, competition with immobilised ligand | 1 µM | 92 |
| C[C@@H](c1cccc(C#N)c1)n1cc(Cl)cc(C(N)=O)c1=N | cell-free assay, competition with immobilised ligand | 1 µM | 67 |
